Measured values published in ChEMBL document CHEMBL3392968 (Eur J Med Chem, 2015).
In brackets after ≈: the same amount, converted by molar mass. Activity calls are given as the source filed them. The rule behind the calls is not given here.

How the values were obtained:
[1] = Displacement of [3H]-DTG from sigma 2 receptor guinea pig brain membranes incubated for 120 mins by scintillation counting method; design: species or system Cavia porcellus, Membrane
Summary of the method: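 Guinea pig brain membranes (360 µg protein) with 3 nM [3H]DTG and test compound (10^-5 to 10^-10 M) in 50 mM Tris-HCl pH 8.0, 120 min at room temperature, with 400 nM (+)-SKF10,047 masking σ1 sites. Nonspecific binding with 5 µM DTG; PEI-presoaked GF/B filtration, scintillation counting, Ki by EBDA/LIGAND.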

D(3) dopamine receptor = D(3) dopamine receptor (Rattus norvegicus, UniProt P19020); assay: Displacement of [3H]-7-OH-DPAT from dopamine D3 receptor in rat olfactory tubercle by scintillation counting method; format: tissue-based
C6 [2] = assay: Drug metabolism in rat C6 cells assessed as metabolite formation at 5 uM incubated for 24 hrs at 37 degC by LC/MS spectrometry; format: ADME, cell-based; conditions: c6, 24 h
Summary of the method: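 Glioma C6 cells incubated with 5 µM for 24 h at 37 °C. Cell lysates (2 mg) analysed by LC-MS, compared with untreated control lysates, to detect metabolite ions.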

C6 [3] = assay: Cytotoxicity against rat C6 cells assessed as reduction in cell viability at 0.1 to 5 uM after 48 hrs by MTT assay; format: functional
Summary of the method: (§1)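 C6 cells (HAM'S F12, 10% FBS, 2 mM glutamine, 37 °C, 5% CO2) seeded at 5 × 10^4 cells/well and exposed to 0.1–5 µM for 24, 48 or 72 h. MTT reduction read at 570 nm; viability = A_sample/A_vehicle control × 100. Four independent experiments.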

C6 [4] = assay: Induction of cell cycle arrest in rat C6 cells assessed as accumulation at G2/M phase after 24 and 48 hrs by propidium iodide staining based flow cytometry; format: functional
Summary of the method: (§2)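 C6 cells at 5 µM. About 3 × 10^5 cells fixed in 70% cold ethanol overnight at 4 °C, then stained with 20 µg/mL PI plus 100 µg/mL RNase (final). 10^4 cells analysed by flow cytometry (linear FL3), with doublets excluded by FL3-Area/Width gating; G1, S and G2/M fractions taken from DNA content.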

C6 [5] = assay: Antimigratory activity against rat C6 cells assessed as cell migration level at 5 uM after 24 hrs by transwell chamber assay (reference value: 60%); format: functional, cell-based
Summary of the method: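 C6 cells grown to 70-80% confluency, serum-starved 24 h, then seeded at 10^5 cells/mL in serum-free HAM'S F12 into the upper chamber of an 8 µm-pore transwell; lower chamber held medium with 5% FCS. Compounds (5 µM final) added 2 h after seeding; 24 h at 37 °C. Migrated cells methanol-fixed, DAPI-stained, counted in five fields, scaled to insert area, expressed as % of cells seeded.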

C6 [6] = assay: Cytotoxicity against rat C6 cells assessed as reduction in cell viability at 0.1 to 5 uM after 24 hrs by MTT assay; format: functional, cell-based; summary of the method: as §1
[7] = Stability in pH 7.4 0.02 M phosphate buffer containing 0.1% (v/v) Cremophor ELP assessed as pseudo-first-order rate constant […] by HPLC method; format: physicochemical
Summary of the method: (§3)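 Reaction started by adding 1 mL of a 10^-4 M acetonitrile stock to 10 mL of buffer at 37 ± 0.5 °C. Buffers: pH 7.4, 0.02 M phosphate; pH 1.3, 0.02 M chloridric; both with 0.1% (v/v) Cremophor ELP. Followed by RP-C18 HPLC; run in triplicate, with mean rate constants reported.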

C6 [8] = assay: Cytotoxicity against rat C6 cells assessed as reduction in cell viability at 0.1 to 5 uM after 72 hrs by MTT assay; format: functional; summary of the method: as §1
C6 [9] = assay: Induction of cell cycle arrest in rat C6 cells assessed as accumulation at S phase after 24 and 48 hrs by propidium iodide staining based flow cytometry; format: functional; summary of the method: as §2
[10] = Stability in pH 1.3 0.02 M […] buffer containing 0.1% (v/v) Cremophor ELP assessed as half life […] by HPLC method; format: physicochemical; summary of the method: as §3
C6 [11] = assay: Induction of cell cycle arrest in rat C6 cells assessed as increase in accumulation at S phase after 72 hrs by propidium iodide staining based flow cytometry; format: functional; summary of the method: as §2
[12] = biological target: T1, Histone deacetylase (Rattus norvegicus) (UniProt Q6P6W3+Q99P99+Q99P96+Q4QQW4+Q99P97+Q5RJZ2+B1WBY8); assay: Inhibition of HDAC in rat C6 cells assessed as increase in histone H3 acetylation at 5 uM after 6 hrs by flow cytometry (reference value: 4.5%); format: cell-based; design: scale not given: the % may be the effect or the level left
Summary of the method: (§4)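 C6 cells treated at 5 µM for 6, 15 or 24 h, with DMSO vehicle as control. Fixed in 1% paraformaldehyde, permeabilized with 0.1% Triton X-100, blocked in goat serum. Stained with anti-acetyl-H3 (Lys9) rabbit mAb (1:100, 1 h on ice), then FITC anti-rabbit IgG (20 µg/mL, 45 min). About 10000 events at 488 nm; acetylation quantified from MFI.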

[13] = Effective permeability of the compound by PAMPA method; format: ADME; conditions: read-out: Peff
Summary of the method: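 PAMPA using a porcine polar brain lipid–impregnated filter. Donor: phosphate buffer pH 7.4/pH 6.5 with 500 µM compound and 20% iPrOH co-solvent; acceptor: same buffer. Incubated 18 h at room temperature; donor and acceptor concentrations measured by HPLC; Peff calculated from volumes, filter area (0.28 cm2) and time.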

[14] = Solubility in water at 50 mg incubated at 25 degC for 1 hr by HPLC method; format: physicochemical
C6 [15] = assay: Induction of necrosis in rat C6 cells after 25 to 72 hrs by Annexin-V/propidium iodide staining based flow cytometry; format: functional; conditions: in the assay text read “24 to 72 hrs” for “25 to 72 hrs”
Summary of the method: (§5)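 C6 cells treated at 5 µM for 24, 48 and 72 h. 2.5 × 10^5 cells stained with Annexin-V-FITC (10 min, room temperature, dark), then PI 5 µg/mL. At least 10^4 events collected (FL1/FL3). Late apoptotic cells were Annexin-V+/PI+; necrotic cells were Annexin-V−/PI+.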

[16] = Stability in human plasma assessed half life at 1 mg/mL by HPLC method; format: ADME, cell-free
Summary of the method: (§6)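 Human or rat plasma, obtained from citrated blood (0.3% citric acid) centrifuged at 3000 × g, diluted to 80% with 0.02 M phosphate buffer pH 7.4, incubated with compound at 37 °C. Samples centrifuged at 5000 × g; supernatant analysed by RP-C18 HPLC; remaining intact compound plotted against time to obtain kobs and half-life.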

[17] = Stability in pH 1.3 0.02 M […] buffer containing 0.1% (v/v) Cremophor ELP assessed as pseudo-first-order rate constant […] by HPLC method; format: physicochemical; summary of the method: as §3
C6 [18] = assay: Induction of late apoptosis in rat C6 cells after 25 to 72 hrs by Annexin-V/propidium iodide staining based flow cytometry; format: functional; conditions: in the assay text read “24 to 72 hrs” for “25 to 72 hrs”; summary of the method: as §5
[19] = Stability in pH 7.4 0.02 M phosphate buffer containing 0.1% (v/v) Cremophor ELP assessed as half life at […] by HPLC method; format: physicochemical; summary of the method: as §3
[20] = biological target: T1, Histone deacetylase (Rattus norvegicus); assay: Inhibition of HDAC in rat C6 cells assessed as increase in histone H3 acetylation at 5 uM after 15 hrs by flow cytometry; format: cell-based; summary of the method: as §4
[21] = Stability in rat plasma assessed half life at 1 mg/mL by HPLC method; format: ADME, cell-free; summary of the method: as §6
C6 [22] = assay: Induction of cell cycle arrest in rat C6 cells assessed as accumulation at G1 phase after 24 and 48 hrs by propidium iodide staining based flow cytometry; format: functional; summary of the method: as §2
Plasma [23] = assay: Stability in rat plasma assessed pseudo-first-order rate constant at 1 mg/mL by HPLC method; format: ADME, cell-free; summary of the method: as §6
Plasma [24] = assay: Stability in human plasma assessed pseudo-first-order rate constant at 1 mg/mL by HPLC method; format: ADME, cell-free; summary of the method: as §6
[25] = biological target: Sigma non-opioid intracellular receptor 1 (Cavia porcellus, UniProt Q60492); assay: Displacement of [3H]-(+)-pentazocine from sigma 1 receptor guinea pig brain membranes incubated for 150 mins by scintillation counting method; design: species or system Membrane
[26] = biological target: T1, Histone deacetylase (Rattus norvegicus); assay: Inhibition of HDAC in rat C6 cells assessed as increase in histone H3 acetylation at 5 uM after 24 hrs by flow cytometry (reference value: 4.5%); format: cell-based; design: scale not given: the % may be the effect or the level left; summary of the method: as §4
C6 [27] = assay: Cytotoxicity against rat C6 cells assessed as reduction in cell viability at 0.5 to 5 uM after 24 hrs by MTT assay; format: functional; summary of the method: as §1
D(2) dopamine receptor = D(2) dopamine receptor (Rattus norvegicus, UniProt P61169); assay: Displacement of [3H]-spiperone from dopamine D2 receptor in rat striatum by scintillation counting method
C6 [28] = assay: Induction of necrosis in rat C6 cells after 24 to 72 hrs by Annexin-V/propidium iodide staining based flow cytometry
C6 [29] = assay: Induction of late apoptosis in rat C6 cells after 24 to 72 hrs by Annexin-V/propidium iodide staining based flow cytometry

D(3) dopamine receptor, sequence (P19020 whole entry): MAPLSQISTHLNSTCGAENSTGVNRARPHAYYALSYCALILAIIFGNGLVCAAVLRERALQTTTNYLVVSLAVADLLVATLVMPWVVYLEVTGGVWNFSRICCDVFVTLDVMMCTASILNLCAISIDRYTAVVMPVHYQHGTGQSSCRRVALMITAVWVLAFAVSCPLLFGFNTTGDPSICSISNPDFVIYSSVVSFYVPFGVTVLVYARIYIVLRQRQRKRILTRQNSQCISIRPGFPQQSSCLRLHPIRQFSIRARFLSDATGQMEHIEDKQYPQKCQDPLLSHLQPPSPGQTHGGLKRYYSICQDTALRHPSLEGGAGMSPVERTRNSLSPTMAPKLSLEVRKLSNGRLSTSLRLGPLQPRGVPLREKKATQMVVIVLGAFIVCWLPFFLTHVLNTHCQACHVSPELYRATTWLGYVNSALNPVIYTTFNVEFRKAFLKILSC
D(2) dopamine receptor, sequence (P61169 whole entry): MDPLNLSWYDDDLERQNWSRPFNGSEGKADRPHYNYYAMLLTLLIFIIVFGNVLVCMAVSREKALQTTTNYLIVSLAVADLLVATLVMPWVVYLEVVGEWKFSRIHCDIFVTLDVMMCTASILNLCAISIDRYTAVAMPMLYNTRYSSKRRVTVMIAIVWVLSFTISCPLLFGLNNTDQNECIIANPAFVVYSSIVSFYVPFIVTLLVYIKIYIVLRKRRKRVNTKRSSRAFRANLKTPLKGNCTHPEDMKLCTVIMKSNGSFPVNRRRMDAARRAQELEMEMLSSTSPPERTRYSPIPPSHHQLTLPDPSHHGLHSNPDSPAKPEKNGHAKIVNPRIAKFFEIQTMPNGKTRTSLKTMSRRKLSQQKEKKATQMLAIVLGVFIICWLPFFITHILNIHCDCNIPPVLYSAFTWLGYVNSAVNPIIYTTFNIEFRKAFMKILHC
Sigma non-opioid intracellular receptor 1, sequence (Q60492 whole entry): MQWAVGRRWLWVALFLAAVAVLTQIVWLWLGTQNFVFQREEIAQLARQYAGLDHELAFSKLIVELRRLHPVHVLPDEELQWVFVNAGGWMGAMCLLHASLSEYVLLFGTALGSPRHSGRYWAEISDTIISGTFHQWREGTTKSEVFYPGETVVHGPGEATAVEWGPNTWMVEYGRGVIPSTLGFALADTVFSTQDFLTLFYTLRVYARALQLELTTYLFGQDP

## O=C(CCCN1CCC(O)(c2ccc(Cl)cc2)CC1)c1ccc(F)cc1 [HALOPERIDOL]
[1]
  Ki: 18 nM

## O[C@H](CCCN1CCC(O)(c2ccc(Cl)cc2)CC1)c1ccc(F)cc1
D(3) dopamine receptor
  Ki: 1280 nM
[1]
  Ki: 32 nM

## O=C(CCCc1ccccc1)OC(CCCN1CCC(O)(c2ccc(Cl)cc2)CC1)c1ccc(F)cc1 (racemic)
C6 [2]
  Drug metabolism: metabolite_detected
C6 [3]
  Activity: 60%
C6 [4]
  Activity: inactive
C6 [5]
  Activity: Active
C6 [6]
  Activity: Dose-dependent effect
C6 [6]; C6, 24 h
  IC50: 5 µM
[7]
  K: 0.005 h⁻¹
C6 [8]
  Activity: 40%
C6 [9]
  Activity: inactive
[10]
  half-life at 10000 µM: 5.84 days
C6 [11]
  Activity: Active
[12]
  Activity: 14%
[13]
  Papp: 5.25 ×10⁻⁶ cm/s
[14]
  solubility at 1 h: 1.2 µg/mL (≈ 2.29 µM)
C6 [15]
  Activity: 35%
[16]
  half-life at 1 mg/mL: 3.83 days
[17]
  K: 0.005 h⁻¹
C6 [18]
  Activity: 35%
[19]
  half-life at 10000 µM: 5.3 days
[20]
  Activity: inactive
[21]
  half-life at 1 mg/mL: 6.48 min
C6 [22]
  Activity: inactive
Plasma [23]
  K: 6.41 h⁻¹
Plasma [24]
  K: 0.008 h⁻¹

## O=C(O)CCCc1ccccc1 [PHENYLBUTANOIC ACID]
C6 [4]
  Activity: inactive
C6 [5]
  Activity: inactive
C6 [9]
  Activity: inactive
C6 [11]
  Activity: inactive
[12]
  Activity: 14%
[20]
  Activity: inactive
C6 [22]
  Activity: inactive

## O=C(CCCc1ccccc1)O[C@H](CCCN1CCC(O)(c2ccc(Cl)cc2)CC1)c1ccc(F)cc1
C6 [3]
  Activity: 60%
D(3) dopamine receptor
  Ki: > 5000 nM
C6 [4]
  Activity: inactive
[25]
  Ki: 87.5 nM
C6 [5]
  Activity: Active
C6 [6]
  Activity: Dose-dependent effect
C6 [8]
  Activity: 40%
C6 [9]
  Activity: inactive
C6 [11]
  Activity: Active
[12]
  Activity: 16.1%
[26]
  Activity: 7.2%
C6 [27]
  Activity: 40%
C6 [15]
  Activity: 40%
[16]
  half-life at 1 mg/mL: 3.51 days
[1]
  Ki: 52.7 nM
C6 [18]
  Activity: 40%
[20]
  Activity: inactive
[21]
  half-life at 1 mg/mL: 18.7 min
C6 [22]
  Activity: inactive
Plasma [23]
  K: 2.22 h⁻¹
Plasma [24]
  K: 0.008 h⁻¹
D(2) dopamine receptor
  Ki: > 5 µM

## O[C@@H](CCCN1CCC(O)(c2ccc(Cl)cc2)CC1)c1ccc(F)cc1
D(3) dopamine receptor
  Ki: 353 nM
[1]
  Ki: 9.8 nM

## OC(CCCN1CCC(O)(c2ccc(Cl)cc2)CC1)c1ccc(F)cc1 (racemic) [HYDROXYHALOPERIDOL]
C6 [3]
  Activity: inactive
C6 [4]
  Activity: inactive
C6 [5]
  Activity: inactive
C6 [9]
  Activity: inactive
C6 [11]
  Activity: inactive
[12]
  Activity: inactive
[1]
  Ki: 2 nM
[20]
  Activity: inactive
C6 [22]
  Activity: inactive

## O=C(CCCc1ccccc1)O[C@@H](CCCN1CCC(O)(c2ccc(Cl)cc2)CC1)c1ccc(F)cc1
C6 [3]
  Activity: 60%
D(3) dopamine receptor
  Ki: > 5000 nM
C6 [4]
  Activity: inactive
[25]
  Ki: 230 nM
C6 [5]
  Activity: Active
C6 [6]
  Activity: Dose-dependent effect
C6 [8]
  Activity: 40%
C6 [9]
  Activity: inactive
C6 [11]
  Activity: Active
[12]
  Activity: inactive
C6 [27]
  Activity: 50%
C6 [28]
  Activity: 25%
[16]
  half-life at 1 mg/mL: 3.78 days
[1]
  Ki: 118 nM
[20]
  Activity: inactive
C6 [29]
  Activity: 25%
[21]
  half-life at 1 mg/mL: 13.4 min
C6 [22]
  Activity: inactive
Plasma [23]
  K: 3.09 h⁻¹
Plasma [24]
  K: 0.008 h⁻¹
D(2) dopamine receptor
  Ki: > 5 µM

## Cc1ccccc1NC(=N)Nc1ccccc1C [DITOLYLGUANIDINE]
[1]
  Ki: 22 nM
